In the library only some 1.8% were active in any assay of this set; here they are far more common.
Rpn11 block: inhibitors of human proteasome Rpn11; calls only at 20 µM; O00487; actives 0.59% (n = 360,000); human 26S proteasome, Ub4-pepOG fluorescence polarization; 20S core pre-blocked with epoxomicin;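 active = inhibition at 20 µM, scaled to each plate's controls, above about 33%, limit read from the data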
HNF4A DNA FP: change in binding of human HNF4 alpha to DNA; P41235; HNF4a-FITC DNA binding, fluorescence polarization, 1 h; activity change, % at 10 µM; actives 0.3% (n = 360,000); AID 1224865; in the data active = activity change above about 30%, passing the limit was not always enough
TPT1 inh: inhibitors of Candida albicans tRNA 2'-phosphotransferase TPT1. inhibition, % at 5 µM. recombinant caTPT1, FP RNA substrate dephosphorylation. actives 0.81% (n = 300,000);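 active = inhibition above the mean of all tested compounds plus 3 SD, set per screening campaign, cut at about 24% in these data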;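 also: plate controls were DMSO alone for no effect and ferristatin control at 100 nM for full effect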
SENP1 inh: SENP1 (human) catalytic domain inhibition; recombinant SENP1 catalytic domain, CyPet-SUMO1-YPet FRET cleavage; inhibition, % at 10 µM; AID 624204; actives 0.21% (n = 360,000);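 active = inhibition at least 30% at 10 µM, raw YFP signal under a set limit, fluorescence ratio 0.5 to 1.5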;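 also: 0% = enzyme with DMSO and 100% = no enzyme wells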
Target sequence (Q9P0U3 419-644 limits assumed): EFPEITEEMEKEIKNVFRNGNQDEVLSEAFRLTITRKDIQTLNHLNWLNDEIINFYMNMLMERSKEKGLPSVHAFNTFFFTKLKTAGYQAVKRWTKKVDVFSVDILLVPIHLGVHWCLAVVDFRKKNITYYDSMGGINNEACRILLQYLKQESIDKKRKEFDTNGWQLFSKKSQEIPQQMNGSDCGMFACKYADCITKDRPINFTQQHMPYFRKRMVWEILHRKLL
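Assay system: hSENP1 catalytic domain, recombinant. Amount: SENP1 enzyme, 20 pM final. Schedule: 50 min reaction, RT, dark. Technique: FRET, CFP and YFP emission. Control set: no-enzyme wells low, DMSO-plus-enzyme wells high control.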
UBC9 SUMO inh: SUMOylation inhibition. P63279. HTRF SUMOylation assay, SAE1/SAE2 + UBC9, in vitro. inhibition, % at 35 µM. actives 0.36% (n = 290,000). AID 2006; in the data active = inhibition above about 50%, passing the limit was not always enough
CSN deneddyl inh: CSN deneddylation inhibition. Q92905. Purified CSN, SCF-Nedd8-OG deneddylation, fluorescence polarization. inhibition, % at 12.5 µM. actives 0.38% (n = 360,000);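 active = pattern-corrected inhibition above about 35%, with an unprinted fluorescence ratio check between 0.5 and 1.5, limit read from the data, passing the limit was not always enough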;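 also: 0% = enzyme with substrate and 100% = substrate without enzyme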
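Schedule: reaction 90 min, room temperature / Assay system: HEK293T-derived human Csn5 enzyme / Input: Csn5 at 0.24 nM final / Measure: inhibition of Csn5 cleavage, % / Control set: substrate-only high control, full reaction low control / Technique: fluorescence polarization of the substrate / Buffer or medium: Tris/NaCl/DTT buffer, pH 7.5 / Reagent: SCFSkp2-Nedd8OG substrate at 10 nM final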
TPT1 inh confirm: confirmation of Candida albicans TPT1 inhibitors; shares compounds with TPT1 inh; AID 2149; inhibition, % at 5 µM; recombinant caTPT1, fluorescence polarization, RNase T1 coupled; actives 74% (n = 2,400);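 active = inhibition above the primary screen limit, the mean inhibition of all tested compounds plus 3 SD, cut at about 25% in these data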
RNase T1 counter: RNase T1 inhibition in TPT1 counter-screen. shares compounds with TPT1 inh. RNase T1 cleavage, fluorescence polarization, 1536-well. inhibition, % at 5 µM. actives 83% (n = 2,400). AID 2153;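 active = inhibition above the solvent-only control well mean plus 3 SD, limit set per screening run, cut at about 23% in these data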;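 also: plate controls were DMSO wells with enzyme for no effect and wells without RNase T1 for full effect; inhibitors block cleavage so intact labeled substrate keeps polarization high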
Target sequence (P00651 whole entry, looked up): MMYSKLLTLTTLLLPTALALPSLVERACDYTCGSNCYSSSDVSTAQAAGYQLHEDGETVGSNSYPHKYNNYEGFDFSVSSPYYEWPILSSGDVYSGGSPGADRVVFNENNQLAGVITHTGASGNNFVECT
Active calls of the source: *; i = inactive; x = not tested or not shown.

SMILES	Rpn11 block	HNF4A DNA FP	TPT1 inh	SENP1 inh	UBC9 SUMO inh	CSN deneddyl inh	TPT1 inh confirm	RNase T1 counter
COc1cccc(-n2c(C)cc(/C=C3/C(=N)N4C(=NC3=O)SN=C4S(C)(=O)=O)c2C)c1	i	17.6	20.4	-49.4	39.8	15.0	x	x
C=CCN1C(=O)CS/C1=C(\C#N)S(=O)(=O)c1ccc(C)cc1	i	5.0	74.2*	0.9	22.1	-0.1	9.9	13.7
Cc1c(Cc2ccccc2)sc(/N=C/c2c(O)ccc3ccccc23)c1C(N)=O	x	38.3*	94.0*	-27.0	18.8	86.8	47.6*	57.1*
COc1ccc(NC(=O)C2CCCN2C(=O)Oc2ccccc2)cc1 (stereo not given)	i	-6.0	47.3*	1.6	1.5	-7.1	6.1	6.0
CN(C)c1ccc(C(=O)c2ccccc2)cc1	i	-3.5	48.4*	3.0	10.7	0.1	8.0	13.2
COc1cc(C=O)cc(Cl)c1OC(=O)N1CCOCC1	i	-0.1	-0.5	2.8	-5.4	-4.5	x	x
Cc1ccc(O)c(/C=N/NC(=O)c2[nH]ncc2Br)c1	i	-1.3	-1.2	2.3	-8.2	0.6	x	x
COc1ccccc1NC(=O)Nc1sccc1-c1nc2ccccc2s1	i	16.4	32.9*	-105.1	19.5	9.6	33.5*	49.3*
CN(C)c1ccc(/C=C2\SC(=O)N(CCc3nnc(N)s3)C2=O)cc1	x	97.2*	99.5*	-38.0	47.7	32.3	91.5*	102.4*
Cc1ccc(-c2ccccc2C2=CC(=O)CC(C)(C)C2=O)cc1	i	0.9	x	2.5	x	-2.1	x	x
C#CCOc1c(Cl)cc(/C=C2/C(=O)ON=C2C)cc1OC	i	3.7	0.1	-0.5	-7.8	2.2	x	x
O=C1/C(=C\c2c(NCCOCCO)nc3ccccn3c2=O)SC(=S)N1Cc1ccco1	x	103.5	86.3*	74.3	18.1	96.8	85.6*	86.6*
COc1ccccc1CNC(=O)C1CSC2(C)CCC(=O)N12 (stereo not given)	i	0.7	x	0.2	x	3.5	x	x
Cc1sc2ncnc(N=Nc3c(O)[nH]c4ccccc34)c2c1C	i	2.1	-6.7	18.2	-2.4	5.6	x	x
Cc1ccccc1S(=O)(=O)NC(=O)C1(C)CCN1C(=O)C/C=C/c1ccccc1 (stereo not given)	i	1.3	x	-0.2	x	-2.7	x	x
CS(=O)(=O)C1=NSC2=NC(=O)/C(=C\c3ccc(-c4ccccc4)o3)C(=N)N21	x	x	7.1	x	-4.7	x	x	x
CNC(=O)NC(=O)C(C)OC(=O)c1c2c(nc3ccccc13)/C(=C/c1cccs1)CC2 (stereo not given)	x	24.0	27.4*	-24.5	19.0	13.6	30.2*	42.4*
COc1cccc(C2Oc3ccccc3C3CC(c4cccs4)=NN32)c1 (stereo not given)	i	5.0	61.2*	-60.0	10.2	7.0	32.6*	45.8*
CCCCCCc1cc2cc(-c3nnc(-c4cc(OC)c(OC)c(OC)c4)o3)c(=O)oc2cc1O	x	x	118.5*	x	3.3	x	130.3*	120.8*
Clc1nssc1=Nc1ccc(Br)cc1	i	-1.3	x	0.8	6.7	-7.2	x	x
Cc1ccc(C(=O)CSc2nn3c(=O)c(C(C)(C)C)nnc3s2)cc1	i	-3.9	31.8*	-0.9	-7.5	5.3	3.3	6.1
COc1ccc(NC(=S)Nc2cccc([N+](=O)[O-])c2)cc1	i	-1.2	-0.5	2.2	-3.6	0.1	x	x
CCCCC(=O)OC1CCC2C3CCc4cc(O)ccc4C3CCC12C (stereo not given)	i	1.6	x	0.2	x	-5.0	x	x

Compound activity from PubChem.
